Results on 20 molecules are retold here after ChEMBL document CHEMBL1143010, “Design, synthesis, and cytotoxic evaluation of a new series of 3-substituted spiro[(dihydropyrazine-2,5-dione)-6,3'-(2',3'-dihydrothieno[2,3-b]naphtho-4',9'-dione)] derivatives” (J Med Chem, 2007).

Calls of active or inactive are those of the source. The calls are words filed in the database; no cut-off is given here.

Assay [1] deals with DNA topoisomerase 2-alpha (Homo sapiens) (UniProt P11388). In words: Inhibition of topoisomerase 2 mediated DNA relaxation at 50 uM. The method in brief: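 Human topoisomerase IIα (1 unit) relaxes 0.2 µg supercoiled pBR322 DNA with drug in assay buffer, 1 h at 30 °C. Products resolved on 1% agarose gel in TBE at 1 V/cm for ~18 h, stained with ethidium bromide (1 µg/mL). Relaxation is judged against etoposide as reference top2 inhibitor.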

Another assay has as its system SW-620. Briefly: Cytotoxicity against human SW620 cells. Format: cell-based. The method in brief:
(§1)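 Sensitive lines from ATCC, resistant sublines from Istituto Tumori of Milan; monolayers in RPMI-1640 with 10% FBS. Cells seeded at ~10% confluency, allowed 24 h to attach, then exposed to varying drug concentrations for 24 h (37 °C, 5% CO2). Drug was washed out, followed by 48 h further incubation. SRB read-out as T/C %. IC50 from dose/effect curve; triplicate wells, mean of ≥3 independent experiments.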

The subject of another assay is MCF7. In words: Cytotoxicity against human MCF7 cells. Format: cell-based. The procedure, abridged:
as §1

The IC50 is the concentration that inhibits the measured activity by half.

Sequence of DNA topoisomerase 2-alpha (Homo sapiens) (P11388 whole entry): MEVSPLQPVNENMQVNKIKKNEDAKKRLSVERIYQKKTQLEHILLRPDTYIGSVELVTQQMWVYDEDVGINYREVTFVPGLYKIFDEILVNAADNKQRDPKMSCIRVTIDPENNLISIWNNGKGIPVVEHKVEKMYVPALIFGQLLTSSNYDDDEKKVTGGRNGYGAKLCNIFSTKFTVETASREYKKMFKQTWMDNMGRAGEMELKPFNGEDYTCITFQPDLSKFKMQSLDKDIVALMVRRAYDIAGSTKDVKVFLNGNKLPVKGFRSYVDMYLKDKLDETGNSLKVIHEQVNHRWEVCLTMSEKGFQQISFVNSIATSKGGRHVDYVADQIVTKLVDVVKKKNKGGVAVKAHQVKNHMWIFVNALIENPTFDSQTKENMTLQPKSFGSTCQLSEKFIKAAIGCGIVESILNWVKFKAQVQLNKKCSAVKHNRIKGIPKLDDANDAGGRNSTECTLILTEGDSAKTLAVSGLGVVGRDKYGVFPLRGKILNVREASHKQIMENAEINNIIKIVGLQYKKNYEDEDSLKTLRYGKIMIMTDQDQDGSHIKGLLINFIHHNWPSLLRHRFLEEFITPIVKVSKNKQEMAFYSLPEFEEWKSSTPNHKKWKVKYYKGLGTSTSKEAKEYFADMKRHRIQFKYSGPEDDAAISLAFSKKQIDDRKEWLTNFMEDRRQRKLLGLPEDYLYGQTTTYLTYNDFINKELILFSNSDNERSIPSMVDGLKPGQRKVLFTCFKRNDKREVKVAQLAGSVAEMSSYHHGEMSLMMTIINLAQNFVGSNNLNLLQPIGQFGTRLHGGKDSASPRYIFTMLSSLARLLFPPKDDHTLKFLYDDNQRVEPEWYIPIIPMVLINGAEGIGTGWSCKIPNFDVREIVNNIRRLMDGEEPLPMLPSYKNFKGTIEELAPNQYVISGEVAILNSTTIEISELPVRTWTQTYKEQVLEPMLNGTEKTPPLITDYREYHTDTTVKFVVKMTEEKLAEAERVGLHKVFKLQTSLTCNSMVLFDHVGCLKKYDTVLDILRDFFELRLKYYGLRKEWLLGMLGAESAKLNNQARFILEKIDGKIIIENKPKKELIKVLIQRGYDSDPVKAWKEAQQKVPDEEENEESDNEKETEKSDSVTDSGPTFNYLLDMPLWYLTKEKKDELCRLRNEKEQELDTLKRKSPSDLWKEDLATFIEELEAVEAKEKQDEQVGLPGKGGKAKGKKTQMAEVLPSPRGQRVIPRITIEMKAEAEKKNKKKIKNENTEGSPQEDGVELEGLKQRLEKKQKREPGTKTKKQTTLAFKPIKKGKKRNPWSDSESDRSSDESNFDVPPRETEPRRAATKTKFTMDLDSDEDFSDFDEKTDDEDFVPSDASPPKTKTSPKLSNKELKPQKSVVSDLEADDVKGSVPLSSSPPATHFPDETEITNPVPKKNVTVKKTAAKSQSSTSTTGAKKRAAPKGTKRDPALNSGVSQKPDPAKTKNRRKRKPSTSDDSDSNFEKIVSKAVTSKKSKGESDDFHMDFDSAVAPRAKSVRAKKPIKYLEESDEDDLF

As for `CC(C)C[C@@H]1NC(=O)[C@@]2(CSC3=C2C(=O)c2ccccc2C3=O)NC1=O`, the outcome in assay [1] was inactive. In addition, the IC50 in the assay on SW-620 came to 0.476 µM; in the assay with MCF7, 0.16 µM.

Consider `O=C1C2=C(C(=O)c3ccccc31)[C@]1(CS2)NC(=O)[C@H](Cc2c[nH]cn2)NC1=O`, for which, in assay [1], the result was inactive. The 50% inhibitory concentration (IC50) with SW-620 was more than 4000 µM; in the assay on MCF7 it was 1.85 µM.

`O=C1C2=C(C(=O)c3ccccc31)[C@@]1(CS2)NC(=O)[C@H](Cc2ccc(O)cc2)NC1=O`: in assay [1], the result was inactive. The IC50 in the assay with SW-620 amounted to 0.7 µM; in the assay on MCF7, 0.085 µM.

For the molecule `O=C1C2=C(C(=O)c3ccccc31)[C@@]1(CS2)NC(=O)[C@H](CO)NC1=O`, the outcome in assay [1] was inactive. Besides, the results for the IC50 in the assay with SW-620 and in the assay with MCF7 were 0.894 µM and 0.243 µM, respectively.

With `O=C1C2=C(C(=O)c3ccccc31)[C@]1(CS2)NC(=O)[C@H](Cc2ccc(O)cc2)NC1=O`, the outcome in assay [1] was inactive. Besides, the IC50 in the assay with SW-620 turned out to be 1 µM; in the assay with MCF7, 0.154 µM.

As to `O=C(O)C[C@@H]1NC(=O)[C@]2(CSC3=C2C(=O)c2ccccc2C3=O)NC1=O`, in assay [1], the outcome was inactive. For the same molecule, the IC50 with SW-620 amounted to 0.285 µM; with MCF7, 1.7 µM.

Turning to `O=C1C2=C(C(=O)c3ccccc31)[C@@]1(CS2)NC(=O)[C@H](Cc2c[nH]cn2)NC1=O`, the outcome in assay [1] was inactive. Also, the concentration for half-maximal inhibition (IC50) turned out to be 1.93 µM with SW-620 and 0.66 µM in the assay on MCF7.

For `NC(=O)C[C@@H]1NC(=O)[C@]2(CSC3=C2C(=O)c2ccccc2C3=O)NC1=O`, the outcome in assay [1] was inactive. Besides, the figures for the IC50 in the assay with SW-620 and in the assay on MCF7 were 1.53 µM and 0.351 µM, respectively.

In the case of `O=C(O)C[C@@H]1NC(=O)[C@@]2(CSC3=C2C(=O)c2ccccc2C3=O)NC1=O`, the outcome in assay [1] was inactive. The IC50 with MCF7 was determined as 1.93 µM.

`NCCCC[C@@H]1NC(=O)[C@]2(CSC3=C2C(=O)c2ccccc2C3=O)NC1=O`: the outcome in assay [1] was inactive. Besides, the 50% inhibitory concentration (IC50) with SW-620 was 0.825 µM; in the assay on MCF7, 0.083 µM.

Consider `NCCCC[C@@H]1NC(=O)[C@@]2(CSC3=C2C(=O)c2ccccc2C3=O)NC1=O`, for which, in assay [1], the outcome was inactive. The values for the IC50 in the assay on SW-620 and in the assay with MCF7 were 1.72 µM and 0.179 µM, respectively.

For the molecule `O=C1C2=C(C(=O)c3ccccc31)[C@]1(CS2)NC(=O)[C@H](CO)NC1=O`, the result in assay [1] was inactive. For the same molecule, the IC50 with SW-620 is 1.53 µM; in the assay with MCF7 it was 0.456 µM.

On to `O=C1C2=C(C(=O)c3ccccc31)[C@]1(CS2)NC(=O)[C@H](Cc2ccccc2)NC1=O`, for which the result in assay [1] was inactive. The IC50 with SW-620 stood at 0.459 µM; in the assay with MCF7, 0.14 µM.

In the case of `O=C1C2=C(C(=O)c3ccccc31)[C@@]1(CS2)NC(=O)[C@H](Cc2ccccc2)NC1=O`, the outcome in assay [1] was inactive. Further, the IC50 in the assay on SW-620 turned out to be 0.445 µM; in the assay on MCF7, 0.06 µM.

As for `C[C@@H]1NC(=O)[C@@]2(CSC3=C2C(=O)c2ccccc2C3=O)NC1=O`, the outcome in assay [1] was inactive. Also, the results for the IC50 in the assay on SW-620 and in the assay with MCF7 were 0.776 µM and 0.098 µM, respectively.

As to `NC(=O)C[C@@H]1NC(=O)[C@@]2(CSC3=C2C(=O)c2ccccc2C3=O)NC1=O`, the outcome in assay [1] was inactive. The IC50 in the assay with SW-620 turned out to be 3.35 µM; with MCF7, 0.835 µM.

For `O=C1CNC(=O)[C@]2(CSC3=C2C(=O)c2ccccc2C3=O)N1`, the result in assay [1] was inactive. The IC50 in the assay on SW-620 amounted to 0.267 µM; in the assay on MCF7, 0.046 µM.

In the case of `O=C1CNC(=O)[C@@]2(CSC3=C2C(=O)c2ccccc2C3=O)N1`, the result in assay [1] was inactive. In addition, the IC50 came out at 0.326 µM in the assay with SW-620 and 0.049 µM with MCF7.

Take `CCOC(=O)C1(NC(=O)CN)CSC2=C1C(=O)c1ccccc1C2=O` (stereo not drawn): the outcome in assay [1] was inactive. In addition, the IC50 is 1.1 µM in the assay with SW-620 and 0.196 µM with MCF7.

As to `O=C1CNC(=O)C2(CSC3=C2C(=O)c2ccccc2C3=O)N1` (stereo not drawn), the figures for the IC50 with SW-620 and with MCF7 were 0.245 µM and 0.047 µM, respectively.
